From ChEMBL document CHEMBL1142077, “Inhibition of Plasmodium falciparum oocyst production by membrane-permeant cysteine protease inhibitor E64d” (2007) come the findings set out here.

Active and inactive are the calls of the source. The rule behind the calls is not given here.

For assay [1], the system named is Plasmodium falciparum. The assay is described as follows: Inhibition of exflagellation after 1 hrs in Plasmodium falciparum 3D7 at 10 uM in emergence medium. It counts as functional, organism-based. In a few lines: (§1)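 Mature 3D7 gametocytes incubated 1 h with inhibitor or an equal volume of DMSO, then pelleted. Gametogenesis triggered by adding an equal volume of emergence medium (xanthurenic acid, pH 8.2, RT). Scored on Giemsa-stained thin smears before and 15 min after the stimulus (emergence), and by bright-field observation of exflagellation centers 15–30 min after the stimulus.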

Assay [2] relates to Plasmodium falciparum. Description: Inhibition of Pfs230 processing after 1 hrs in Plasmodium falciparum 3D7 at 10 uM in emergence medium with 0.001% saponin. It counts as functional, organism-based. In a few lines: (§2)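 Mature stage V 3D7 gametocytes preincubated 1 h at 37°C in complete RPMI 1640 with inhibitor or DMSO (saponin 0.001% present or absent during this incubation). Cells then pelleted and resuspended in an equal volume of emergence medium (10 µM xanthurenic acid, glucose, NaCl, 8 mM Tris-Cl pH 8.2) at RT. Medium harvested after 1 h and clarified by centrifugation. Readout: immunoblot with Pfs230 region A (aa 304–378) antibodies, scoring 47-kDa and 35-kDa fragments.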

In assay [3] the test system is Plasmodium falciparum. The assay is described as follows: Inhibition of gametogenesis after 1 hrs in Plasmodium falciparum 3D7 at 10 uM in emergence medium. It counts as functional, organism-based. In outline:
as §1

Assay [4] relates to Plasmodium falciparum. The assay is described as follows: Inhibition of Pfs230 processing after 1 hrs in Plasmodium falciparum 3D7 at 100 uM in emergence medium. It counts as functional, organism-based. In a few lines: as §2
Assay [5] has as its system Plasmodium falciparum. The assay is described as follows: Inhibition of Pfs230 processing after 1 hrs in Plasmodium falciparum 3D7 at 10 uM in emergence medium. Format: functional, organism-based. In outline:
as §2

In assay [6] the test system is Plasmodium falciparum. Description: Inhibition of oocyst production after 7 days in Anopheles stephensi SxK Nij fed human serum infected with Plasmodium falciparum NF54 stage V gametocyte at 100 uM for 15 min. It counts as functional. In outline: (§3)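 Isolate NF54 stage V gametocytes treated for stated times with 100 µM inhibitor or DMSO, pelleted onto packed erythrocytes in normal human serum with active complement, membrane-fed (39°C) to Anopheles stephensi SxK Nij for 10 min; mosquitoes kept 7 days at 26°C. Midguts mercurochrome-stained, oocysts counted, 16 to 20 mosquitoes per feeding; geometric mean oocysts per midgut versus control; Kruskal-Wallis.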

In assay [7] the test system is Plasmodium falciparum. The assay is described as follows: Gametocyte morphology as exflagellation after 15-30 min in Plasmodium falciparum 3D7 at 100 uM for 1hr in emergence medium. Format: functional, organism-based.
Assay [8] deals with Plasmodium falciparum. Description: Inhibition of oocyst production after 7 days in Anopheles stephensi SxK Nij fed human serum infected with Plasmodium falciparum 3D7 stage V gametocyte at 10 uM for 1 hr. Format: functional, organism-based. In outline:
(§4)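 Strain 3D7 stage V gametocyte cultures treated 1 h with inhibitor or DMSO, 0.3 ml pelleted onto 150 µl packed erythrocytes, supernatant replaced by 120 µl normal human serum with active complement; membrane feeder at 39°C, mosquitoes gorge 10 min, kept 7 days at 26°C, >80% humidity. Midguts mercurochrome-stained, oocysts counted; geometric mean per midgut versus DMSO control gives percent reduction; Kruskal-Wallis.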

For assay [9], the system named is Plasmodium falciparum. Description: Inhibition of gametogenesis after 1 hrs in Plasmodium falciparum 3D7 at 100 uM in emergence medium. It counts as functional, organism-based.
Assay [10] deals with Plasmodium falciparum. The assay is described as follows: Inhibition of oocyst production after 7 days in Anopheles stephensi SxK Nij fed human serum infected with Plasmodium falciparum NF54 stage V gametocyte at 100 uM for 30 min. Format: functional. In outline:
as §3

Assay [11] relates to Plasmodium falciparum. Description: Inhibition of oocyst production after 7 days in Anopheles stephensi SxK Nij fed human serum infected with Plasmodium falciparum NF54 stage V gametocyte at 100 uM for 1 hr. Format: functional. In a few lines:
as §3

Assay [12] deals with Plasmodium falciparum. Description: Inhibition at day 7 of Plasmodium falciparum 3D7 oocyst production in human serum at 100 uM for 1 hrs prior to feeding Anopheles stephensi SxK Nij. It counts as functional. The following applies: 3D7, Serum. In a few lines: as §4

Consider `CC(C)C[C@H](NC(=O)C(CCc1ccccc1)NC(=O)CF)C(=O)NC(=O)N1CCOCC1` (some centres not stated), for which the outcome in the assay with Plasmodium falciparum [1], in the assay on Plasmodium falciparum [3], in the assay on Plasmodium falciparum [4] and in the assay on Plasmodium falciparum [5] was inactive. For the same compound, in the assay on Plasmodium falciparum [2], the outcome was Active.

For orientation: inhibition means the relative decrease from the control value, in per cent. High values mean a strong effect, low ones a weak effect. Turning to `CCOC(=O)[C@H]1O[C@@H]1C(=O)N[C@@H](CC(C)C)C(=O)NCCC(C)C` [ALOXISTATIN], the inhibition at 100 µM in the assay on Plasmodium falciparum [6] was 79%; in the assay on Plasmodium falciparum [10], 98%; in the assay with Plasmodium falciparum [11] it was 100%; in the assay on Plasmodium falciparum [12], 81%. Also, the result in the assay on Plasmodium falciparum [7], in the assay with Plasmodium falciparum [8] and in the assay on Plasmodium falciparum [9] was inactive.
